Laboratory results published in ChEMBL document CHEMBL1909587, “Design, synthesis and biological study of novel pyrido[2,3-d]pyrimidine as anti-proliferative CDK2 inhibitors” (Eur J Med Chem, 2011).

Tests used:
[1] = Inhibition of CDK4/cyclin D expressed in baculovirus infected insect Sf21 cells using [gamma-P32]ATP and histone H1 as substrate after 10 mins by radiometric assay
Summary of the method: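 20 µL reactions in 50 mM Tris-HCl with 10 µM ATP, 0.2 µCi [γ-32P]ATP, 10 mM MgCl2, 5 mM DTT, 4 µg histone H1 substrate; 10 min with inhibitor, stopped with 30% phosphoric acid. Spotted on P81 paper, washed five times in 10 mM Tris-HCl pH 8.0/0.1 M NaCl, radioactivity imaged; IC50 = concentration giving 50% inhibition.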

[2] = target: Cyclin-dependent kinase 2/cyclin A (Homo sapiens, UniProt P24941); assay: Inhibition of CDK2/cyclin A expressed in baculovirus infected insect Sf21 cells using [gamma-P32]ATP and histone H1 as substrate after 10 mins by radiometric assay
[3] = target: Epidermal growth factor receptor (Homo sapiens, UniProt P00533); assay: Inhibition of human EGFR
Summary of the method: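 Kinase activity measured with the C-terminal human EGFR tyrosine kinase domain; IC50 taken as the inhibitor concentration giving 50% inhibition.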

A-431 = assay: Growth inhibition of human A431 cells after 2 days by SRB assay; assay type: functional; conditions: A-431, 48 h
Summary of the method: (§1)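 Cells kept in RPMI 1640 with 10% FBS at 37 °C, 5% CO2; 1000 cells/well plated, compounds added next day at various concentrations for two days. Fixed with 4% formalin, stained with 0.1% sulforhodamine B, dye eluted in 0.1 M Tris/HCl pH 8.0, absorbance at 520 nm. Triplicate, averaged; 0% = treatment-time absorbance, 100% = untreated two-day growth; GI50 = 50% growth inhibition.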

SNU-638 = assay: Growth inhibition of human SNU638 cells after 2 days by SRB assay; assay type: functional; conditions: SNU-638, 48 h; summary of the method: as §1
HCT116 (Homo sapiens) = assay: Growth inhibition of human HCT116 cells after 2 days by SRB assay; conditions: HCT116, 48 h

Chain of Epidermal growth factor receptor (P00533 whole entry, the tested form may be a part): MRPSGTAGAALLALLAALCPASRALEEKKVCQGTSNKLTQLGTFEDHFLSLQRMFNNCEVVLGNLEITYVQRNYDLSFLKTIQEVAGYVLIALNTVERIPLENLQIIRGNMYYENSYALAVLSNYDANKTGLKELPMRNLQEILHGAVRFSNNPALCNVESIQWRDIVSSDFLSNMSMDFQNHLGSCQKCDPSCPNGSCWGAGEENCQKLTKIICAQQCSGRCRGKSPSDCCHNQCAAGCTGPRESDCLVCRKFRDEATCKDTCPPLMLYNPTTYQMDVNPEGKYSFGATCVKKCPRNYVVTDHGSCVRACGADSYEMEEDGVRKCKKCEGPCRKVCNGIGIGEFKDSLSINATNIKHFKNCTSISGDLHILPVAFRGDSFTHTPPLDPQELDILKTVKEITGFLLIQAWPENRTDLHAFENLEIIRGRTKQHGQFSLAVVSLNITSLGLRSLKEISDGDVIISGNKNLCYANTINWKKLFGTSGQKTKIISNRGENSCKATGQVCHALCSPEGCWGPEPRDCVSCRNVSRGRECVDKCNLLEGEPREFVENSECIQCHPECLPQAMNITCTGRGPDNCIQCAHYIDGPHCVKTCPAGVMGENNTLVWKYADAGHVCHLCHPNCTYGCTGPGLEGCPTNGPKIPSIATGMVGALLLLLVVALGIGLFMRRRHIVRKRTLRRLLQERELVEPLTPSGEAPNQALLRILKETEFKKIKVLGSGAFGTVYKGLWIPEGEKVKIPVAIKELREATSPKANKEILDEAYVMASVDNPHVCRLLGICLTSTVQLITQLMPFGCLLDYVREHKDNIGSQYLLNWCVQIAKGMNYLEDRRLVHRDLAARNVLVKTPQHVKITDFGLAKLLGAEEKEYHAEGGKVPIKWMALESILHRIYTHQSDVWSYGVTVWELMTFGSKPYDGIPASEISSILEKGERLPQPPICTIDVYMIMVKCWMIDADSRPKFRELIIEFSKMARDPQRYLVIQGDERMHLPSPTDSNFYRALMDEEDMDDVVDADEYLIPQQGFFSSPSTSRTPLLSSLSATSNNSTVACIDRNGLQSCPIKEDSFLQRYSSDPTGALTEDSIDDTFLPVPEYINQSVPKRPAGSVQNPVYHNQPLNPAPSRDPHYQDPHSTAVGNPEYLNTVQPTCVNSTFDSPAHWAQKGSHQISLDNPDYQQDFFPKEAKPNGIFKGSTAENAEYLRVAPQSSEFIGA

Structure (SMILES) | IC50 [2] [µM] | IC50 [3] [µM] | GI50 (A-431) [µM] | GI50 (SNU-638) [µM] | GI50 (HCT116 (Homo sapiens)) [µM] | IC50 [1] [µM]
N#Cc1cc2c(N)ncnc2nc1NCCO | 29.5 | 93.3 | 26.6 | 20.8 | 4.5 | > 200
Cc1c(C#N)c(NCCO)nc2ncnc(N)c12 | 29.5 | > 100 | 5.06 | 2.58 | 4.1 | 36
N#Cc1cc2c(N)ncnc2nc1Nc1ccc(S(N)(=O)=O)cc1 | 0.3 | > 100 | 7.8 | 7.57 | 19.3 | 13
Cc1c(C#N)c(Nc2ccc(S(N)(=O)=O)cc2)nc2ncnc(N)c12 | 10 | > 100 | 2.94 | 6.2 | 16.6 | 16
Nc1scc2c1c(NCCO)nc1ncnc(N)c12 | 0.5 | > 100 | 54.3 | 18.3 | 6.46 | 29
Nc1scc2c1c(Nc1ccc(S(N)(=O)=O)cc1)nc1ncnc(N)c12 | 36.3 | 29.5 | 3.94 | 2.56 | 8.89 | > 120
COc1cccc2c1C(=O)c1c(O)c3c(c(O)c1C2=O)C[C@@](O)(C(=O)CO)C[C@@H]3O[C@H]1C[C@H](N)[C@H](O)[C@H](C)O1 [DOXORUBICIN] | – | – | 0.18 | – | 0.13 | –
CC[C@H](CO)Nc1nc(NCc2ccccc2)c2ncn(C(C)C)c2n1 [SELICICLIB] | – | – | – | – | – | 15

Now from value to compound, other results behind:

IC50 [2] [µM] | IC50 [3] [µM] | GI50 (A-431) [µM] | GI50 (SNU-638) [µM] | GI50 (HCT116 (Homo sapiens)) [µM] | Structure (SMILES) | IC50 [1] [µM]
6.3 | > 100 | 6.25 | 7.95 | 10.9 | N#Cc1cc2c(N)nc(NCCO)nc2nc1NCCO | 28
3.8 | 47.9 | 31.9 | 18.2 | 20.1 | Cc1c(C#N)c(NCCO)nc2nc(NCCO)nc(N)c12 | 10
0.9 | > 100 | 36.3 | 35.8 | 48.2 | N#Cc1cc2c(N)nc(NCCO)nc2nc1Nc1ccc(S(N)(=O)=O)cc1 | 120
3.1 | > 100 | > 100 | 17.1 | 38.2 | Cc1c(C#N)c(Nc2ccc(S(N)(=O)=O)cc2)nc2nc(NCCO)nc(N)c12 | 95
0.09 | 66.1 | 4.6 | 2.57 | 11.4 | Nc1scc2c1c(NCCO)nc1nc(NCCO)nc(N)c12 | > 48
8.1 | > 100 | 21.9 | 26.1 | 47.7 | Nc1scc2c1c(Nc1ccc(S(N)(=O)=O)cc1)nc1nc(NCCO)nc(N)c12 | 44
– | – | 16.6 | 16.6 | 12.1 | Cn1cnc2c(NCc3ccccc3)nc(NCCO)nc21 [OLOMOUCINE] | 45
